Measured values as given in ChEMBL document CHEMBL3124837, “Bicyclic 1-hydroxy-2-oxo-1,2-dihydropyridine-3-carboxamide-containing HIV-1 integrase inhibitors having high antiviral potency against cells harboring raltegravir-resistant integrase mutants” (J Med Chem, 2014).

Key:
HOS = assay: Cytotoxicity against HOS cells assessed as reduction in ATP level after 48 hrs by luciferase reporter gene assay; assay type: cell-based; conditions: human
How it was run: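 HOS cells in DMEM with 5% FBS and 5% newborn calf serum, seeded 4000 per well the day before, exposed to compound for 48 h at 37 °C. Cells lysed and ATP measured with a luciferase (ATPlite) read-out. Signal normalized to untreated cells; CC50 from regression fit.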

[1] = molecular target: T1, Human immunodeficiency virus type 1 integrase (Human immunodeficiency virus 1, UniProt Q7ZJM1); assay: Inhibition of HIV-1 integrase-mediated strand transfer activity using [32P]-labeled oligonucleotide as substrate after 2 hrs by densitometric analysis
T1 sequence (Q7ZJM1 whole entry): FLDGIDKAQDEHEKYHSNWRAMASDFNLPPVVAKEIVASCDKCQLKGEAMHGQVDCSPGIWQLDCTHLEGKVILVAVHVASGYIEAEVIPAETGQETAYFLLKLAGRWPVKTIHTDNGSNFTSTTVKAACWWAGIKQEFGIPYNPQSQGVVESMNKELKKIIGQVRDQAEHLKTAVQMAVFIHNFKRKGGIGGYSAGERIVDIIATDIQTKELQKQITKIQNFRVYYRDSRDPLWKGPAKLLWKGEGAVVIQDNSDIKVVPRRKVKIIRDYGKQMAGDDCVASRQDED
How it was run: (§1)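 400 nM integrase with 20 nM [γ-32P]-labeled DNA in 50 mM MOPS pH 7.2, 7.5 mM MgCl2, 14 mM 2-mercaptoethanol; compounds in DMSO. The substrate for 3′-processing was 21T/21B duplex, and for strand transfer the precleaved 19T/21B duplex. Reactions ran 2 h at 37 °C and were quenched with formamide/SDS loading buffer.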

[2] = molecular target: T1, Human immunodeficiency virus type 1 integrase; assay: Inhibition of HIV-1 integrase-mediated 3'-processing activity using [32P]-labeled oligonucleotide as substrate after 2 hrs by densitometric analysis; how it was run: as §1
[3] = Selectivity index, ratio of CC50 for HOS cells to EC50 for wild-type Human immunodeficiency virus 1
[4] = tested on: Human immunodeficiency virus 1; assay: Antiviral activity against Human immunodeficiency virus 1 harboring integrase G140S/Q148H double mutant infected in HOS cells preincubated for 3 hrs followed by viral infection measured after 48 hrs by luciferase reporter gene assay; assay type: functional, organism-based; conditions: Human immunodeficiency virus 1, HOS
How it was run: (§2)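 VSV-g-pseudotyped single-round HIV-1 luciferase vector (pNLNgoMIVR-ΔLUC; IN mutants made by site-directed mutagenesis), produced by 293T transfection. HOS cells seeded the day before, given compound over 10 μM to 0.0005 μM (11 serial dilutions), 3 h at 37 °C, then virus added; 48 h at 37 °C. Luciferase read-out normalized to no-compound infectivity; EC50 from regression fit.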

[5] = tested on: Human immunodeficiency virus 1; assay: Antiviral activity against Human immunodeficiency virus 1 harboring integrase N155H mutant infected in HOS cells preincubated for 3 hrs followed by viral infection measured after 48 hrs by luciferase reporter gene assay; assay type: functional, organism-based; conditions: Human immunodeficiency virus 1, HOS; how it was run: as §2
[6] = tested on: Human immunodeficiency virus 1; assay: Antiviral activity against Human immunodeficiency virus 1 harboring integrase Y143R mutant infected in HOS cells preincubated for 3 hrs followed by viral infection measured after 48 hrs by luciferase reporter gene assay; assay type: functional, organism-based; conditions: Human immunodeficiency virus 1, HOS; how it was run: as §2
[7] = tested on: Human immunodeficiency virus 1; assay: Antiviral activity against wild-type Human immunodeficiency virus 1 infected in HOS cells preincubated for 3 hrs followed by viral infection measured after 48 hrs by luciferase reporter gene assay; assay type: functional, organism-based; conditions: Human immunodeficiency virus 1, HOS; how it was run: as §2
[8] = tested on: Human immunodeficiency virus 1; assay: Ratio of raltegravir EC50 to compound EC50 for Human immunodeficiency virus 1 harboring integrase E138K/Q148K double mutant; assay type: functional
How it was run: (§3)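 VSV-g-pseudotyped single-round HIV-1 luciferase vectors, produced in 293T cells, carrying WT or site-directed mutant IN (G118R, Y143R, N155H, G140S+Q148H, E138K+Q148K). HOS cells were pretreated 3 h at 37 °C with compound (10 μM to 0.0005 μM, 11 serial dilutions), infected, and incubated 48 h. Luciferase signal was normalized to no-compound infectivity, and EC50 was taken from regression fit. Ratios were formed from these EC50s.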

[9] = tested on: Human immunodeficiency virus 1; assay: Ratio of raltegravir EC50 to compound EC50 for Human immunodeficiency virus 1 harboring integrase G140S/Q148H double mutant; assay type: functional; how it was run: as §3
[10] = tested on: Human immunodeficiency virus 1; assay: Ratio of raltegravir EC50 to compound EC50 for Human immunodeficiency virus 1 harboring integrase Y143R mutant; assay type: functional; how it was run: as §3
[11] = tested on: Human immunodeficiency virus 1; assay: Ratio of raltegravir EC50 to compound EC50 for Human immunodeficiency virus 1 harboring integrase N155H mutant; assay type: functional; how it was run: as §3
[12] = tested on: Human immunodeficiency virus 1; assay: Ratio of EC50 for Human immunodeficiency virus 1 harboring integrase G118R mutant to EC50 for wild-type Human immunodeficiency virus 1; assay type: functional; how it was run: as §3
[13] = tested on: Human immunodeficiency virus 1; assay: Ratio of EC50 for Human immunodeficiency virus 1 harboring integrase N155H mutant to EC50 for wild-type Human immunodeficiency virus 1; assay type: functional

Cc1nnc(C(=O)NC(C)(C)c2nc(C(=O)NCc3ccc(F)cc3)c(O)c(=O)n2C)o1
CC50 (HOS): > 100000 nM

O=C(NCc1ccc(F)cc1F)c1cc2ccccc2n(O)c1=O
IC50 [1]: 19700 nM
IC50 [2]: > 333000 nM

COc1cccc2cc(C(=O)NCc3ccc(F)cc3F)c(=O)n(O)c12
IC50 [1]: > 333000 nM
IC50 [2]: > 333000 nM

O=C(NCc1ccc(F)c(Cl)c1)c1c(O)c2cccnc2n(O)c1=O
selectivity ratio [3]: 2910
EC50 [4]: 489 nM
EC50 [5]: 148 nM
EC50 [6]: 54 nM
CC50 (HOS): 102000 nM
IC50 [1]: 27 nM
IC50 [2]: 4700 nM
EC50 [7]: 35 nM

O=C(NCc1ccc(F)c(F)c1)c1c(O)c2cccnc2n(O)c1=O
selectivity ratio [3]: 9600
EC50 [4]: 507 nM
EC50 [5]: 189 nM
EC50 [6]: 45 nM
CC50 (HOS): 192000 nM
IC50 [1]: 40 nM
IC50 [2]: 3600 nM
EC50 [7]: 20 nM

O=C(NCc1ccc(F)cc1F)c1c(O)c2cccnc2n(O)c1=O
Ratio EC50 [8]: 10
Ratio EC50 [9]: 10
Ratio EC50 [10]: 10
Ratio EC50 [11]: 10
Ratio EC50 [12]: 6
Ratio EC50 [13]: 5
selectivity ratio [3]: 22100
EC50 [4]: 308 nM
EC50 [5]: 31 nM
EC50 [6]: 11 nM
CC50 (HOS): 137000 nM
IC50 [1]: 55 nM
IC50 [2]: 1200 nM
EC50 [7]: 6.2 nM

O=C(NCc1ccc(F)c(Cl)c1)c1c(O)c2cccnc2[nH]c1=O
IC50 [1]: 7800 nM
IC50 [2]: 125000 nM

O=C(NCc1ccc(F)c(F)c1)c1c(O)c2cccnc2[nH]c1=O
IC50 [1]: 8100 nM
IC50 [2]: 93000 nM

O=C(NCc1ccc(F)cc1F)c1c(O)c2cccnc2[nH]c1=O
IC50 [1]: 7100 nM
IC50 [2]: > 333000 nM

O=C(NCc1ccc(F)c(Cl)c1)c1cc2cccc(O)c2n(O)c1=O
IC50 [1]: 530 nM
IC50 [2]: 17000 nM

O=C(NCc1ccc(F)c(F)c1)c1cc2cccc(O)c2n(O)c1=O
IC50 [1]: 780 nM
IC50 [2]: 24000 nM

O=C(NCc1ccc(F)cc1F)c1cc2cccc(O)c2n(O)c1=O
IC50 [1]: 18000 nM
IC50 [2]: 43000 nM

O=C(NCc1ccc(F)c(Cl)c1)c1cc2cccnc2n(O)c1=O
selectivity ratio [3]: > 6580
EC50 [5]: 90 nM
EC50 [6]: 34 nM
CC50 (HOS): > 250000 nM
IC50 [1]: 14 nM
IC50 [2]: 9400 nM
EC50 [7]: 38 nM

O=C(NCc1ccc(F)c(F)c1)c1cc2cccnc2n(O)c1=O
selectivity ratio [3]: > 4030
EC50 [5]: 2200 nM
EC50 [6]: 40 nM
CC50 (HOS): > 250000 nM
IC50 [1]: 17 nM
IC50 [2]: 13600 nM
EC50 [7]: 62 nM

O=C(NCc1ccc(F)cc1F)c1cc2cccnc2n(O)c1=O
Ratio EC50 [13]: 26
selectivity ratio [3]: > 49000
EC50 [4]: 438 nM
EC50 [5]: 134 nM
CC50 (HOS): > 250000 nM
IC50 [1]: 41 nM
IC50 [2]: 6100 nM
EC50 [7]: 5.1 nM
